Assay outcomes deposited in PubChem BioAssay by The Scripps Research Institute Molecular Screening Center.
CHO-K1 Ca ag – counter-screen for M1 agonists: effect in parental CHO-K1 cells; Fluo-8 calcium fluorescence; scaled to maximal ATP response, vehicle zero; activation, % at 3 µM; 360,000 compounds, 0.48% hits; in the data active = activation above about 15%;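 note: untransfected CHO-K1 host cells lacking M1 receptor as counterscreen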
OX1R antag-1 – human HCRTR1 antagonism. inhibition, % at 5 µM. CHO/OX1R cells, Fluo-8 calcium fluorescence, orexin A. AID 434989. 330,000 compounds, 0.43% hits;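 active = inhibition above its plate's threshold, mean inhibition of all tested compounds on the plate plus 3 SD, cut at about 37% in these data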;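 note: 0% = orexin A challenge wells and 100% = SB-334867-A antagonist wells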
Target sequence (O43613 whole entry, looked up): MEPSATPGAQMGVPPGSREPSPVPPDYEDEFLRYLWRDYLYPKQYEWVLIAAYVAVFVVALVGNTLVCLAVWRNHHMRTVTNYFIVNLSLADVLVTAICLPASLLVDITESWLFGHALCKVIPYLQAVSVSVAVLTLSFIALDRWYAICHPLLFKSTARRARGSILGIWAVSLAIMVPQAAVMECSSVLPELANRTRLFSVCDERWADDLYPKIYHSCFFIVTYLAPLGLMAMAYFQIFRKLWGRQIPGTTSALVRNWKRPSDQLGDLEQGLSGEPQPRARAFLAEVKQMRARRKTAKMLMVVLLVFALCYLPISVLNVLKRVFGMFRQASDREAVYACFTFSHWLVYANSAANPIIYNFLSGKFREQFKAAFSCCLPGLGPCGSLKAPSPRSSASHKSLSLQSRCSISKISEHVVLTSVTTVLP
M1 PAM parental – M1 PAM counterscreen hit in parental CHO-K1 cells | activation, % at 3 µM | ATP EC20, Fluo-8 calcium fluorescence; 0% at ATP EC20, 100% at ATP max | 360,000 compounds, 0.02% hits;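 active = activation above the run cutoff, the mean activation of all test compounds plus 3 SD, cut at about 40% in these data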;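 note: peak over basal fluorescence ratio in a 140 s read after ATP addition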
CHO parental Ca – counter-screen for OX1R antagonists: effect in parental CHO cells | inhibition, % at 5.6 µM | 330,000 compounds, 0.63% hits | parental CHO-K1, ATP-induced calcium, Fluo-8 fluorescence;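 active = inhibition above that plate's mean sample inhibition plus 3 SD, cut at about 26% in these data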;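 note: 0% = ATP-challenged DMSO wells and 100% = DMSO wells without ATP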
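Material: Parental CHO cells | Reagent: ATP | Compound dosing: Single nominal dose of 5.6 µM per compound | Detection: Intracellular calcium via Fluo-8 no-wash fluorescent dye | Read-out: % inhibition of ATP-induced calcium mobilization | Benchmarks: Low control ATP plus DMSO, high control DMSO only | Replicates: Singlicate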
OX1R antag-2 – OX1R (human) antagonism; O43613; OX1R-expressing cells, FRET antagonist read-out; inhibition, % at 6.6 µM; 330,000 compounds, 1.8% hits; AID 485270; in the data active = inhibition mostly above about 38%, no sharp cut-off; inactive = mostly below about 40%;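 note: 0% = agonist challenge alone and 100% = reference antagonist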
CHO-K1 Ca antag – nonselective inhibitor or artifact in parental CHO-K1 cells; 360,000 compounds, 0.6% hits; inhibition, % at 3 µM; ATP-induced calcium, Fluo-8 fluorescence;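 active = inhibition above a per-plate cutoff, the plate's mean sample inhibition plus 3 SD, cut at about 24% in these data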;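 note: 0% = DMSO plus EC80 ATP and 100% = DMSO alone without ATP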
The depositor's hits bear a star; · = no result given; + = active, no number. This is a sample that favours compounds with a hit; in the whole collection about 2.9% have one here.

SMILES	CHO-K1 Ca ag	OX1R antag-1	M1 PAM parental	CHO parental Ca	OX1R antag-2	CHO-K1 Ca antag
Cc1ccc(-c2nn(-c3ccccc3)cc2C(=O)Nc2cccc(S(=O)(=O)NC3=NCCC3)c2)cc1	1.2	·	-13.5	·	·	34.4*
O=S(=O)(Nc1cccc(-c2cn3c(n2)SCC3)c1)c1cccs1	1.6	0.7	2.9	-3.1	55.9*	-4.5
O=C(Nc1ccc(F)c(Cl)c1)c1ccccc1NC(=O)C1CCCCC1C(=O)O (centres undefined)	0.3	·	-6.9	·	·	25.6*
CC(OC(=O)CSc1ccc([N+](=O)[O-])cc1)C(=O)NC1CC1 (centres undefined)	1.6	-19.3	13.3	-10.9	16.9	-7.8
COC(=O)CCCC1=CC2=CC(=O)C(C)(OC(=O)c3cccs3)C(=O)C2=CN1Cc1ccccc1 (centres undefined)	1.1	-39.3	26.7	-19.8	33.6	-11.1
COc1ccccc1-n1c(O)c(C=NCc2ccccn2)c2ccccc2c1=O	18.1*	-16.7	13.0	-11.0	4.8	-2.3
COc1cc(C)c(Cl)c(C)c1S(=O)(=O)NCc1cccnc1	0.0	-23.8	-6.7	3.2	3.7	27.3*
CCOC(=O)C1=C[C@@H](C2CCCCC2)N(S(=O)(=O)c2ccc([N+](=O)[O-])cc2)[C@H]1c1ccccc1	0.8	·	3.7	·	·	26.9*
CCN(CC)c1ccc(/C=N\NC(=O)c2cccc3cc[nH]c23)cc1	0.8	-2.3	-7.6	-15.6	51.4*	2.2
NS(=O)(=O)c1cccc(NS(=O)(=O)c2ccc(/C=C/C(=O)OCC(=O)c3ccc(Br)cc3)cc2)c1	0.6	20.9	-0.9	25.2*	4.2	-3.4
CC1CSC(N(C(=O)c2ccc(S(C)(=O)=O)cc2)c2ccc(Cl)cc2)=N1 (centres undefined)	15.8*	-13.5	9.2	-22.8	15.9	-3.7
O=C(Nc1cccc(C(F)(F)F)c1)c1scc2c1OCCO2	0.5	-6.5	5.8	43.4*	14.7	-12.4
O=C(c1cc(O)c(O)c([N+](=O)[O-])c1)c1ccccc1F	1.6	-8.2	3.9	-9.5	38.8*	6.9
N#Cc1c(-c2ccccc2)nc(SCC(=O)N2c3ccccc3Sc3ccccc32)[nH]c1=O	-0.7	-15.1	15.2	-4.7	76.0*	-5.0
CCn1c(SCC(=O)Nc2cccc(C)c2)nc2nc3c(cc2c1=O)COC(C)(C)C3	16.0*	-15.5	-13.8	-9.6	15.8	13.4
Cc1cc(-c2ccc(N=Nc3c(S(=O)(=O)O)cc4cc(S(=O)(=O)O)cc(N)c4c3O)c(C)c2)ccc1N=Nc1c(S(=O)(=O)O)cc2cc(S(=O)(=O)O)cc(N)c2c1O	·	5.3	·	-3.4	+	·
CSc1ccc(-c2cc(=O)c3ccccc3o2)cc1	0.5	38.0	12.2	-14.1	67.6*	-10.3
COc1ccccc1CCNC(=O)c1ccc(NC(=O)CC2SC(N3CCCCC3)=NC2=O)cc1 (centres undefined)	-0.5	-15.6	2.1	-9.1	7.5	-10.8
O=C1c2ccccc2C(=O)c2c(O)c(O)cc(O)c21	0.1	0.2	22.2	-1.8	28.1*	-16.3
COC(=O)c1sccc1-c1ccc(C(=O)Nc2ccccc2)o1	1.3	-2.5	1.8	-10.2	59.2*	3.8
O=C1CCC(=O)N1CNc1ccccn1	0.3	-20.7	-6.3	5.5	21.2	11.8
Cc1ccc2c(c1)C(c1ccccc1)N(C(=O)c1cccc([N+](=O)[O-])c1)CC(=O)N2 (centres undefined)	4.3	-14.0	-6.2	-11.4	3.3	-11.5
CC(C)(C)CNc1cc(N2CCCC2)ccc1[N+](=O)[O-]	-0.5	-14.3	2.9	-13.6	8.7	2.4
CC(CCc1ccccc1)NC(=O)COC(=O)C(CCC(N)=O)NC(=O)c1ccc(F)cc1 (centres undefined)	0.1	-10.2	-3.9	-14.5	7.8	-6.3
CC1(C)NC(=O)N(CC(=O)N2CCN(S(=O)(=O)c3ccccc3C(F)(F)F)CC2)C1=O	0.1	0.4	-9.3	-9.6	2.5	13.0
SMILES	CHO-K1 Ca ag	OX1R antag-1	M1 PAM parental	CHO parental Ca	OX1R antag-2	CHO-K1 Ca antag
CSc1cccc(NC(=O)C2CCN(S(=O)(=O)c3ccc(F)cc3)CC2)c1	8.1	9.6	18.9	0.1	11.2	-10.0
COC(=O)c1ccccc1NC(=O)NCc1ccncc1	16.5*	-11.9	19.9	8.6	7.8	6.2
COc1ccc(C(=O)NC(=S)NNC(=O)c2ccco2)cc1	0.9	-3.6	10.8	3.5	7.1	-11.5
O=C(CCC(=O)Nc1ccccc1)NNC(=O)CCc1ccccc1	-0.4	-14.1	-10.1	0.9	18.0	18.6
Cc1ccc(C)c(SCC(=O)N(C)C2CCS(=O)(=O)C2)c1 (centres undefined)	0.4	-17.6	14.8	-2.0	4.5	-9.2
Cc1ccc(-n2c(-c3ccccc3)c[n+]3c2CCC3)cc1	0.4	-6.4	0.1	-8.8	22.9	-8.3
COc1ccccc1NC(=O)C1C2C=CC(C2)C1C(=O)NCc1cccnc1 (centres undefined)	-0.2	-19.6	-8.8	-9.3	-6.6	25.6*
O=C(NCc1ccccc1)C(Cc1ccccc1)NS(=O)(=O)c1cccc2nsnc12 (centres undefined)	1.9	-10.2	-0.2	-16.9	23.6	-16.0
Cc1cc(C)c(C(=O)NC2CCCc3c2cnn3-c2cccc(C)c2C)o1 (centres undefined)	3.6	1.8	-13.7	-16.9	58.8*	0.8
COc1cc(-c2cc3nc(NCc4ccco4)ccn3n2)cc(OC)c1OC	1.4	·	-14.8	·	·	31.6*
CC(=O)Nc1ccc(NC(=O)COc2ccc(-c3ccc(C#N)cc3)cc2)cc1	0.1	-5.0	-8.7	12.8	11.6	-1.9
Clc1ncccc1-c1nc2ccccc2s1	-0.7	-22.7	-8.0	-13.8	25.5	-1.5
CC(C)NC(=O)CC(c1ccccc1)c1cc(Br)ccc1O (centres undefined)	11.2	-11.2	13.5	-16.1	6.8	-7.0
CCC(c1nnnn1C1CCCC1)N1CCC(C(N)=O)CC1 (centres undefined)	0.7	-5.3	17.0	-9.2	22.5	-11.1
CCCCNC(=O)C1(C)CCCCN1C(=O)c1ccc(C)c(F)c1 (centres undefined)	0.5	·	19.4	·	·	-12.8
O=C(COc1ccc(C(=O)c2ccccc2)cc1)Nc1cccnc1	19.5*	7.5	-4.2	51.8*	18.4	18.5
N#Cc1c(-c2ccco2)cc(-c2cccnc2)nc1N	1.1	-2.9	17.3	-3.6	13.8	-5.3
COc1ccc(C(=O)Nc2ccc(N3CCCC3)cc2)cc1	-0.3	-2.2	22.6	-5.4	29.5	-15.0
Cc1ccc(-c2cc(C(=O)N/N=C/c3c(C)nn(C)c3C)c3ccccc3n2)c(C)c1	-0.2	-32.0	-5.5	-18.1	8.2	24.5*
